Measurements as given in ChEMBL document CHEMBL3102732, “Potential antiviral lignans from the roots of Saururus chinensis with activity against Epstein-Barr virus lytic replication” (J Nat Prod, 2014).

Tests used:
[1] = Cytotoxicity against human P3HR1 cells assessed as cell viability after 2 days by trypan blue staining-based light microscopy; set-up: species or system P3HR-1
Human gammaherpesvirus 4 = experiment: Antiviral activity against EBV infected in human P3HR1 cells assessed as inhibition of lytic viral DNA replication after 48 hrs by RT-PCR analysis; format: functional, organism-based; details: human gammaherpesvirus 4, P3HR-1, 48 h
Summary of the method: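 P3HR-1 Burkitt lymphoma cells latently carrying EBV, grown in RPMI 1640 with 10% FBS, induced to lytic replication with TPA 20 ng/mL plus sodium butyrate 0.3 mM. Compounds added 3 h later across a concentration range. At 48 h post-induction, total cellular DNA purified, EBV genome copies quantified by SYBR green real-time PCR for EBNA1. Noninduced background subtracted, normalised to untreated induced cells, EC50 from dose-response curve.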

[2] = Selectivity index, ratio of CC50 for human P3HR1 cells to EC50 for EBV infected in human P3HR1 cells; set-up: species or system P3HR-1
Summary of the method: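 CC50: P3HR-1 cells treated or untreated with compounds, viability counted by Trypan blue exclusion under light microscope 2 days post-treatment, relative to nondrug-treated controls, CC50 from dose-response curves. EC50: TPA (20 ng/mL)/sodium butyrate (0.3 mM)-induced P3HR-1 cells, compounds added 3 h later, EBV EBNA1 DNA quantified by real-time PCR at 48 h. Ratio CC50/EC50.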

Structure (SMILES): C/C=C/c1cc(OC)c(O[C@@H](C)[C@@H](O)c2cc(OC)c(OC)c(OC)c2)c(OC)c1
- CC50 at 48 h [1]: 77.3 µM
- EC50 (Human gammaherpesvirus 4): 24 µM
- Ratio CC50/EC50 [2]: 3.2

Structure (SMILES): COc1ccc([C@H]2O[C@@H](c3ccc(OC)c(OC)c3)[C@@H](C)[C@H]2C)cc1OC
- CC50 at 48 h [1]: 59.8 µM
- EC50 (Human gammaherpesvirus 4): 49.9 µM
- Ratio CC50/EC50 [2]: 1.2

Structure (SMILES): C=CCc1cc(OC)c(O[C@H](C)[C@H](OC(C)=O)c2cc(OC)c(OC)c(OC)c2)c(OC)c1
- CC50 at 48 h [1]: 85 µM
- EC50 (Human gammaherpesvirus 4): 21.5 µM
- Ratio CC50/EC50 [2]: 4

Structure (SMILES): C=CCc1cc(OC)c(O[C@H](C)[C@H](O)c2cc(OC)c3c(c2)OCO3)c(OC)c1
- CC50 at 48 h [1]: 50.6 µM
- EC50 (Human gammaherpesvirus 4): 12.8 µM
- Ratio CC50/EC50 [2]: 4

Structure (SMILES): C/C=C/c1cc(OC)c(O[C@H](C)[C@H](OC(C)=O)c2cc(OC)c(OC)c(OC)c2)c(OC)c1
- CC50 at 48 h [1]: 76.8 µM
- EC50 (Human gammaherpesvirus 4): 25.4 µM
- Ratio CC50/EC50 [2]: 3

Structure (SMILES): C=CCc1cc(OC)c(O[C@H](C)C(=O)c2cc(OC)c(OC)c(OC)c2)c(OC)c1
- CC50 at 48 h [1]: > 200 µM
- EC50 (Human gammaherpesvirus 4): 21.9 µM
- Ratio CC50/EC50 [2]: >9.1

Structure (SMILES): C/C=C/c1ccc(O[C@H](C)[C@H](O)c2ccc(O)c(OC)c2)c(OC)c1
- CC50 at 48 h [1]: 61.3 µM
- EC50 (Human gammaherpesvirus 4): 23.8 µM
- Ratio CC50/EC50 [2]: 2.6

Structure (SMILES): COc1ccc([C@H]2O[C@@H](c3cc(OC)c(O)c(OC)c3)[C@H](C)[C@@H]2C)cc1OC
- CC50 at 48 h [1]: 100 µM
- EC50 (Human gammaherpesvirus 4): 11.6 µM
- Ratio CC50/EC50 [2]: 8.6

Structure (SMILES): COc1ccc([C@H]2O[C@@H](c3cc(OC)c(OC)c(OC)c3)[C@H](C)[C@@H]2C)cc1OC
- CC50 at 48 h [1]: 172 µM
- EC50 (Human gammaherpesvirus 4): 67.9 µM
- Ratio CC50/EC50 [2]: 2.5

Structure (SMILES): COc1cc([C@H]2O[C@@H](c3cc(OC)c4c(c3)OCO4)[C@H](C)[C@@H]2C)cc(OC)c1OC
- CC50 at 48 h [1]: 55 µM
- EC50 (Human gammaherpesvirus 4): 27.3 µM
- Ratio CC50/EC50 [2]: 2

Structure (SMILES): COc1cc([C@H]2O[C@@H](c3cc(OC)c(OC)c(OC)c3)[C@H](C)[C@@H]2C)cc(OC)c1O
- CC50 at 48 h [1]: 65.8 µM
- EC50 (Human gammaherpesvirus 4): 29.5 µM
- Ratio CC50/EC50 [2]: 2.2

Structure (SMILES): COc1cc([C@H]2O[C@@H](c3ccc(OC)c(OC)c3)[C@@H](C)[C@H]2C)ccc1O
- CC50 at 48 h [1]: 62.3 µM
- EC50 (Human gammaherpesvirus 4): 26.9 µM
- Ratio CC50/EC50 [2]: 2.3

Structure (SMILES): COc1cc([C@@H](O)[C@@H](C)Oc2ccc([C@@H]3O[C@H](c4ccc(O)c(OC)c4)[C@H](C)[C@H]3C)cc2OC)ccc1O
- CC50 at 48 h [1]: 23.2 µM
- EC50 (Human gammaherpesvirus 4): 6.95 µM
- Ratio CC50/EC50 [2]: 3.3

Structure (SMILES): COc1cc([C@H]2O[C@@H](c3cc(OC)c(OC)c(OC)c3)[C@H](C)[C@@H]2C)cc(O)c1OC
- CC50 at 48 h [1]: 32 µM
- EC50 (Human gammaherpesvirus 4): 16.7 µM
- Ratio CC50/EC50 [2]: 1.9

Structure (SMILES): COc1ccc([C@@H](O)[C@@H](C)Oc2ccc([C@H]3O[C@H](c4ccc(OC)c(OC)c4)[C@H](C)[C@H]3C)cc2OC)cc1OC
- CC50 at 48 h [1]: 110 µM
- EC50 (Human gammaherpesvirus 4): 1.7 µM
- Ratio CC50/EC50 [2]: 65

Structure (SMILES): COc1ccc([C@@H](O)[C@@H](C)Oc2ccc(C(=O)[C@H](C)[C@H](C)C(=O)c3ccc(O[C@H](C)[C@H](O)c4ccc5c(c4)OCO5)c(OC)c3)cc2OC)cc1OC
- CC50 at 48 h [1]: > 200 µM
- EC50 (Human gammaherpesvirus 4): 16.2 µM
- Ratio CC50/EC50 [2]: >12.4

Structure (SMILES): COc1cc([C@@H](O)[C@@H](C)Oc2ccc([C@H]3O[C@H](c4ccc(O[C@H](C)[C@H](O)c5ccc(OC)c(OC)c5)c(OC)c4)[C@H](C)[C@H]3C)cc2OC)ccc1O
- CC50 at 48 h [1]: 69.5 µM
- EC50 (Human gammaherpesvirus 4): 7.55 µM
- Ratio CC50/EC50 [2]: 9.2

Structure (SMILES): COc1ccc([C@@H](O)[C@@H](C)Oc2ccc([C@H]3O[C@H](c4ccc(O[C@H](C)[C@H](O)c5ccc6c(c5)OCO6)c(OC)c4)[C@H](C)[C@H]3C)cc2OC)cc1O
- CC50 at 48 h [1]: 26.5 µM
- EC50 (Human gammaherpesvirus 4): 2.69 µM

Structure (SMILES): COc1cc(C(=O)[C@@H](C)Oc2c(OC)cc(/C=C/CO)cc2OC)cc(OC)c1OC
- CC50 at 48 h [1]: > 200 µM
- EC50 (Human gammaherpesvirus 4): 80.1 µM
- Ratio CC50/EC50 [2]: >2.5

Structure (SMILES): C=CCc1cc(OC)c(O[C@H](COC(C)=O)[C@H](O)c2cc(OC)c(OC)c(OC)c2)c(OC)c1
- CC50 at 48 h [1]: 194 µM
- EC50 (Human gammaherpesvirus 4): 53.3 µM
- Ratio CC50/EC50 [2]: 3.7

Structure (SMILES): COc1cc([C@@H](OC(C)=O)[C@@H](C)Oc2c(OC)cc(/C=C/CO)cc2OC)cc(OC)c1OC
- CC50 at 48 h [1]: > 200 µM
- EC50 (Human gammaherpesvirus 4): 44.3 µM
- Ratio CC50/EC50 [2]: >4.2

Structure (SMILES): C/C=C/c1cc(OC)c(O[C@H](C)[C@H](O)c2cc(OC)c3c(c2)OCO3)c(OC)c1
- CC50 at 48 h [1]: 90.3 µM
- EC50 (Human gammaherpesvirus 4): 21.7 µM
- Ratio CC50/EC50 [2]: 4.2

Structure (SMILES): COc1ccc([C@@H](O)[C@@H](C)Oc2ccc([C@H]3O[C@@]4(c5ccc(O[C@H](C)[C@H](O)c6ccc(OC)c(OC)c6)c(OC)c5)O[C@@]4(C)[C@H]3C)cc2OC)cc1OC (relative stereo)
- CC50 at 48 h [1]: 64.8 µM
- EC50 (Human gammaherpesvirus 4): 14.5 µM
- Ratio CC50/EC50 [2]: 4.4

Structure (SMILES): COc1cc([C@@H](O)[C@@H](C)Oc2ccc([C@H]3O[C@H](c4ccc(O[C@H](C)[C@H](O)c5ccc6c(c5)OCO6)c(OC)c4)[C@H](C)[C@H]3C)cc2OC)ccc1O [4-O-DEMETHYLMANASSANTIN B]
- CC50 at 48 h [1]: 70.8 µM
- EC50 (Human gammaherpesvirus 4): 3.52 µM
- Ratio CC50/EC50 [2]: 20.2

Structure (SMILES): COc1cc([C@H]2O[C@@H](c3cc(OC)c(OC)c(OC)c3)[C@H](C)[C@H]2C)cc(OC)c1OC [EPIGRANDISIN]
- CC50 at 48 h [1]: > 200 µM
- EC50 (Human gammaherpesvirus 4): 25 µM
- Ratio CC50/EC50 [2]: >8

Structure (SMILES): COc1ccc([C@@H](O)[C@@H](C)Oc2ccc([C@H]3O[C@H](c4ccc(O[C@H](C)[C@H](O)c5ccc6c(c5)OCO6)c(OC)c4)[C@H](C)[C@H]3C)cc2OC)cc1OC [MANASSANTIN B]
- CC50 at 48 h [1]: > 200 µM
- EC50 (Human gammaherpesvirus 4): 1.72 µM
- Ratio CC50/EC50 [2]: >116.4

Structure (SMILES): COc1ccc([C@H](O)[C@@H](C)Oc2ccc([C@H]3O[C@H](c4ccc5c(c4)OCO5)[C@H](C)[C@H]3C)cc2OC)cc1OC [SAUCERNEOL D]
- CC50 at 48 h [1]: 45 µM
- EC50 (Human gammaherpesvirus 4): 1.09 µM
- Ratio CC50/EC50 [2]: 41.1
